Values after ≈ are worked out from the molar mass of the structure shown.
Legend:
Type in all cases: functional
[1] = tested on: Mycobacterium tuberculosis; test: Antimicrobial activity against ofloxacin-resistant Mycobacterium tuberculosis H37Rv SRI 4000 assessed as growth inhibition at MIC after 7 days by broth microdilution assay relative to control
Procedure, shortened: (§1)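 Broth microdilution per CLSI in Middlebrook 7H9 + OADC; ten two-fold dilutions; inoculum targeted 1.0 × 10^6 CFU/mL M. tuberculosis; 37 °C, ~90% humidity, 7 days. Wells scored visually for turbidity, partial or complete clearing; MIC = lowest concentration visually inhibiting growth; percent inhibition at the MIC also recorded. Duplicates; rifampin or isoniazid positive control, medium-only and organism-only controls.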

[2] = tested on: Mycobacterium tuberculosis; test: Antimicrobial activity against ofloxacin-resistant Mycobacterium tuberculosis H37Rv SRI 4000 assessed as growth inhibition after 7 days by broth microdilution assay; conditions: H37Rv SRI 4000, 168 h; procedure, shortened: as §1
[3] = tested on: Mycobacterium tuberculosis; test: Antimicrobial activity against rifampin-resistant Mycobacterium tuberculosis H37Rv SRI 1367 assessed as growth inhibition at MIC after 7 days by broth microdilution assay relative to control; procedure, shortened: as §1
[4] = tested on: Mycobacterium tuberculosis; test: Antimicrobial activity against rifampin-resistant Mycobacterium tuberculosis H37Rv SRI 1367 assessed as growth inhibition after 7 days by broth microdilution assay; conditions: H37Rv SRI 1367, 168 h; procedure, shortened: as §1
[5] = tested on: Mycobacterium tuberculosis; test: Antimicrobial activity against isoniazid-resistant Mycobacterium tuberculosis H37Rv SRI 1369 assessed as growth inhibition at MIC after 7 days by broth microdilution assay relative to control; procedure, shortened: as §1
[6] = tested on: Mycobacterium tuberculosis; test: Antimicrobial activity against isoniazid-resistant Mycobacterium tuberculosis H37Rv SRI 1369 assessed as growth inhibition after 7 days by broth microdilution assay; conditions: H37Rv SRI 1369, 168 h; procedure, shortened: as §1

| SMILES | growth inhibition (GI) [1] [%] | MIC [2] [µg/mL] | growth inhibition (GI) [3] [%] | MIC [4] [µg/mL] | growth inhibition (GI) [5] [%] | MIC [6] [µg/mL] |
| --- | --- | --- | --- | --- | --- | --- |
| Clc1ccc2nc3c(c(-c4ccccc4)c2c1)CCC3 | 81 | 12.5 (≈ 44.7 µM) | 83 | 6.25 (≈ 22.3 µM) | 69 | 6.25 (≈ 22.3 µM) |
| O=[N+]([O-])c1ccc2nc3c(c(-c4ccccc4)c2c1)CCCC3 | 50 | 3.12 (≈ 10.3 µM) | 69 | 3.12 (≈ 10.3 µM) | 41 | 6.25 (≈ 20.5 µM) |
| O=[N+]([O-])c1ccc2nc3c(c(-c4ccccc4)c2c1)CCCCC3 | 70 | 37.5 (≈ 118 µM) | 72 | 37.5 (≈ 118 µM) | 52 | 37.5 (≈ 118 µM) |
| NNC(=O)c1ccncc1 [ISONIAZID] | – | – | 85 | 0.02 (≈ 0.146 µM) | – | – |
| CO[C@H]1/C=C/O[C@@]2(C)Oc3c(C)c(O)c4c(O)c(c(/C=N/N5CCN(C)CC5)c(O)c4c3C2=O)NC(=O)/C(C)=C\C=C\[C@H](C)[C@H](O)[C@@H](C)[C@@H](O)[C@@H](C)[C@H](OC(C)=O)[C@@H]1C [RIFAMPIN] | 71 | 1.56 (≈ 1.9 µM) | – | – | 74 | 0.02 (≈ 0.0243 µM) |
